Laboratory results as given in ChEMBL document CHEMBL1154874, “6-Substituted 2-(N-trifluoroacetylamino)imidazopyridines induce cell cycle arrest and apoptosis in SK-LU-1 human cancer cell line” (Eur J Med Chem, 2010).
Activity calls are given as the source filed them. No cut-off for these calls is given here.

Assays:
K562 [1] = experiment: Cytotoxicity against human K562 cells assessed as cell growth inhibition at 50 uM after 48 hrs by SRB assay; assay type: functional; conditions: K562, 48 h, read-out: GI
Outline: (§1)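 Cells in RPMI-1640/10% FBS/2 mM L-glutamine at 37 °C, 5% CO₂, seeded at 5000 cells/well and treated 24 h later for 48 h. Growth read by SRB (TCA fixation, 0.4% SRB, Tris solubilization, OD 515 nm).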

SK-LU-1 [2] = experiment: Induction of apoptosis in human SK-LU-1 cells assessed as late apoptotic cells at 2 times IC50 concentration after 48 hrs using annexin V-propidium iodide staining by flow cytometry; assay type: functional, cell-based
Outline: (§2)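 SK-LU-1 cells treated 48 h with compounds at 2×IC50 or with DMSO as control. Labelled with FITC-annexin V and propidium iodide in binding buffer and analysed on a FACScan flow cytometer. Annexin V-only cells were scored as early apoptotic and annexin V/PI double-stained cells as late apoptotic. Values are means of three independent experiments.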

PC-3 [3] = experiment: Cytotoxicity against human PC3 cells assessed as cell growth inhibition at 50 uM after 48 hrs by SRB assay; assay type: functional; conditions: PC-3, 48 h, read-out: GI; outline: as §1
SK-LU-1 [4] = experiment: Induction of apoptosis in human SK-LU-1 cells assessed as appearance of phosphatidylserine residues at 2 times IC50 concentration after 48 hrs by flow cytometry; assay type: functional; outline: as §2
HCT-15 [5] = experiment: Cytotoxicity against human HCT15 cells after 48 hrs by SRB assay; assay type: functional, cell-based; conditions: HCT-15, 48 h
Outline: (§3)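 Compounds dissolved in DMSO. Cells grown in RPMI-1640 with 10% FBS and 2 mM L-glutamine at 37 °C under 5% CO₂. Seeded from 70% confluent flasks at 5000 cells/well, treated 24 h after seeding for 48 h. Fixed in situ with cold 50% TCA for 1 h at 4 °C, stained with 0.4% SRB, dye solubilized in 10 mM unbuffered Tris base, OD read at 515 nm.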

SK-LU-1 [6] = experiment: Cytotoxicity against human SK-LU-1 cells after 48 hrs by SRB assay; assay type: functional, cell-based; conditions: SK-LU-1, 48 h; outline: as §3
SK-LU-1 [7] = experiment: Cytotoxicity against human SK-LU-1 cells assessed as cell growth inhibition at 50 uM after 48 hrs by SRB assay; assay type: functional; conditions: SK-LU-1, 48 h, read-out: GI; outline: as §1
MCF7 [8] = experiment: Cytotoxicity against human MCF7 cells after 48 hrs by SRB assay; assay type: functional, cell-based; conditions: MCF7, 48 h; outline: as §3
SK-LU-1 [9] = experiment: Cell cycle arrest in human SK-LU-1 cells assessed as accumulation at S phase at 2 times IC50 concentration after 24 hrs using propidium iodide staining by flow cytometry relative to control; assay type: functional
Outline: (§4)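 Log-phase cells seeded in RPMI-1640 + 10% FBS at 1×10⁶ per 10 cm dish, attached 24 h at 37 °C, then exposed to compound (DMSO solvent control) for 24 h. Harvested with PBS-EDTA, washed, fixed in ice-cold 70% ethanol at −20 °C for 24–48 h, stained with propidium iodide and analysed by FACScan flow cytometry. Three independent experiments, mean ± SD; P < 0.05 versus DMSO.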

K562 [10] = experiment: Cytotoxicity against human K562 cells after 48 hrs by SRB assay; assay type: functional, cell-based; conditions: K562, 48 h; outline: as §3
U-251 [11] = experiment: Cytotoxicity against human U251 cells assessed as cell growth inhibition at 50 uM after 48 hrs by SRB assay; assay type: functional; conditions: U-251, 48 h, read-out: GI; outline: as §1
HCT-15 [12] = experiment: Cytotoxicity against human HCT15 cells assessed as cell growth inhibition at 50 uM after 48 hrs by SRB assay; assay type: functional; conditions: for inhibition of growth at 50 µM: HCT-15, 48 h, read-out: GI; outline: as §1
MCF7 [13] = experiment: Cell cycle arrest in human MCF7 cells assessed as accumulation at S phase at 2 times IC50 concentration after 24 hrs using propidium iodide staining by flow cytometry relative to control; assay type: functional; outline: as §4
MCF7 [14] = experiment: Cell cycle arrest in human MCF7 cells assessed as accumulation at G0/G1 phase at 2 times IC50 concentration after 24 hrs using propidium iodide staining by flow cytometry relative to control; assay type: functional; outline: as §4
MCF7 [15] = experiment: Cytotoxicity against human MCF7 cells assessed as cell growth inhibition at 50 uM after 48 hrs by SRB assay; assay type: functional; conditions: MCF7, 48 h, read-out: GI; outline: as §1
U-251 [16] = experiment: Cytotoxicity against human U251 cells after 48 hrs by SRB assay; assay type: functional, cell-based; conditions: U-251, 48 h; outline: as §3
MCF7 [17] = experiment: Cell cycle arrest in human MCF7 cells assessed as accumulation at G2/M phase at 2 times IC50 concentration after 24 hrs using propidium iodide staining by flow cytometry relative to control; assay type: functional; outline: as §4
SK-LU-1 [18] = experiment: Cell cycle arrest in human SK-LU-1 cells assessed as accumulation at G0/G1 phase at 2 times IC50 concentration after 24 hrs using propidium iodide staining by flow cytometry relative to control; assay type: functional; outline: as §4
PC-3 [19] = experiment: Cytotoxicity against human PC3 cells after 48 hrs by SRB assay; assay type: functional, cell-based; conditions: PC-3, 48 h; outline: as §3
SK-LU-1 [20] = experiment: Induction of apoptosis in human SK-LU-1 cells assessed as early apoptotic cells at 2 times IC50 concentration after 48 hrs using annexin V-propidium iodide staining by flow cytometry; assay type: functional, cell-based; outline: as §2
SK-LU-1 [21] = experiment: Cell cycle arrest in human SK-LU-1 cells assessed as accumulation at G2/M phase at 2 times IC50 concentration after 24 hrs using propidium iodide staining by flow cytometry relative to control; assay type: functional; outline: as §4

| SMILES | inhibition of growth at 50 µM (K562 [1]) [%] | inhibition of growth at 50 µM (PC-3 [3]) [%] | Activity (SK-LU-1 [4]) [%] | IC50 (HCT-15 [5]) [µM] | IC50 (SK-LU-1 [6]) [µM] | inhibition of growth at 50 µM (SK-LU-1 [7]) [%] | IC50 (MCF7 [8]) [µM] | Activity (SK-LU-1 [9]) [%] | IC50 (K562 [10]) [µM] | inhibition of growth at 50 µM (U-251 [11]) [%] | inhibition of growth at 50 µM (HCT-15 [12]) [%] | Activity (MCF7 [13]) [%] | Activity (MCF7 [14]) [%] | inhibition of growth at 50 µM (MCF7 [15]) [%] | IC50 (U-251 [16]) [µM] | Activity (MCF7 [17]) [%] | Activity (SK-LU-1 [18]) [%] | IC50 (PC-3 [19]) [µM] | Activity (SK-LU-1 [21]) [%] | also measured |
| --- | --- | --- | --- | --- | --- | --- | --- | --- | --- | --- | --- | --- | --- | --- | --- | --- | --- | --- | --- | --- |
| Cc1ccc(F)c(C(=O)c2ccc3nc(NC(=O)C(F)(F)F)cn3c2)c1 | 92.6 | 59.2 | 20 | 10.5 | 11.2 | 71.7 | 10.7 | 21.2 | 10.9 | 61.5 | 91.2 | 7.1 | 74 | 66.3 | 51.9 | 13.4 | 10.4 | 36.3 | – | Activity (SK-LU-1 [2]): Active; Activity (SK-LU-1 [20]): Active |
| Cn1cc(C(=O)c2ccc3nc(NC(=O)C(F)(F)F)cn3c2)c2ccccc21 | 95.5 | 63.7 | 24.1 | 65.1 | 24.8 | 69.2 | 44.3 | 14.7 | 54.6 | 92.7 | 78 | 6.3 | 70.6 | 80.4 | 27.8 | 20.2 | 32.9 | – | 47.5 | Activity (SK-LU-1 [2]): Active; Activity (SK-LU-1 [20]): Active |
| O=C(c1ccc2nc(NC(=O)C(F)(F)F)cn2c1)c1ncc[nH]1 | 88.3 | 58.1 | – | 56.8 | 25.1 | 97.5 | 42.4 | – | 51.5 | 80.2 | 47.8 | – | – | 60.7 | 37.7 | – | – | 52.3 | – | – |
| Cc1ccc(C(=O)c2ccc3nc(NC(=O)C(F)(F)F)cn3c2)cc1F | 52.2 | 30.7 | 39.5 | – | – | 81.5 | – | 16.2 | – | 37.9 | 65.5 | 14.5 | 63.5 | 57.3 | – | 18.1 | 22.6 | – | 60.6 | – |
| O=C(Nc1cn2cc(I)ccc2n1)C(F)(F)F | 33.1 | 50.9 | – | – | – | 25.6 | – | – | – | 20.8 | 56.3 | – | – | 36.7 | – | – | – | – | – | – |
| O=C(c1ccc2nc(NC(=O)C(F)(F)F)cn2c1)c1cc(C(F)(F)F)ccc1F | 88 | 61.5 | – | – | – | 70.5 | – | – | – | 59.3 | 91.7 | – | – | 65.1 | – | – | – | – | – | – |
| O=C(c1ccc2nc(NC(=O)C(F)(F)F)cn2c1)c1ccc(C(F)(F)F)cc1F | 90.2 | 92.6 | – | 25 | 35.1 | 100 | 24.9 | – | 56.6 | 80.1 | 100 | – | – | 97.2 | 52.3 | – | – | 28 | – | – |
| Cn1cnc2c(NCc3ccccc3)nc(NCCO)nc21 [OLOMOUCINE] | 19.8 | 22.7 | – | 62.5 | 68.1 | 36.9 | 55.9 | 19.7 | 89.3 | 32 | 28.9 | 15 | 60.6 | 37.6 | 81.5 | 23.2 | 44.2 | 81 | 31.8 | – |
| O=C(c1ccc(C(F)(F)F)c(F)c1)c1ccc2nc(NC(=O)C(F)(F)F)cn2c1 | 50.1 | 32.6 | – | 57.1 | 57.1 | 48.3 | 50.8 | – | 83.2 | 38.4 | 59.2 | – | – | 56.5 | 84.2 | – | – | – | – | – |
| Cn1ccnc1C(=O)c1ccc2nc(NC(=O)C(F)(F)F)cn2c1 | 45.3 | 6.1 | – | – | – | 29.2 | – | – | – | 11.9 | – | – | – | 30.8 | – | – | – | – | – | growth inhibition (GI) (HCT-15 [12]): inactive |
